Assay results as given in ChEMBL document CHEMBL1132997, “Bis(phenazine-1-carboxamides): structure-activity relationships for a new class of dual topoisomerase I/II-directed anticancer drugs” (J Med Chem, 2000).

Tests used:
[1] = The average concentration resulting in inhibition of cell growth to 50% whole cell line panel; format: functional
Outline: (§1)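 Tested in the NCI human tumour cell line panel. GI50 (nM) is the drug concentration inhibiting cell growth to 50% of controls. The panel mean ("Mid") is the average GI50 over the whole cell line panel.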

[2] = system: Lewis lung carcinoma cell line; assay: Inhibitory activity against Murine Lewis lung carcinoma cells; format: functional, cell-based; settings: Mus musculus
Outline: (§2)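 Growth inhibition in microculture with drug present throughout. Seeding was 4.5 × 10³ P388, 10³ Lewis lung or 3.75 × 10³ wild-type Jurkat cells per well. Exposure was 3 days for P388 and 4 days for the others. IC50 (nM) is the drug concentration reducing cell number to 50% of control cultures. Each value averages at least two independent duplicate determinations; CV 15–22%.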

P388 = assay: Inhibitory activity against Murine P388 leukemia cells; format: functional, cell-based; settings: Mus musculus; outline: as §2
HT-29 = assay: 50% inhibition of cell growth against HT-29 cell line; format: functional; settings: Homo sapiens; outline: as §1
NCI/ADR-RES = assay: 50% inhibition of cell growth against NCI/ADRcell line; format: functional; settings: Homo sapiens; outline: as §1
HCT-116 = assay: 50% inhibition of cell growth against HCT116 cell line; format: functional; settings: Homo sapiens; outline: as §1
CAKI-1 = assay: 50% inhibition of cell growth against CAK1 cell line; format: functional; settings: Homo sapiens; outline: as §1
MCF7 = assay: 50% inhibition of cell growth against MCF-7 cell line; format: functional; settings: Homo sapiens; outline: as §1
Jurkat = assay: Inhibitory activity against wild-type human Jurkat leukemia cells; format: functional, cell-based; outline: as §2
SK-OV-3 = assay: 50% inhibition of cell growth against SKOV-3 cell line; format: functional; settings: Homo sapiens; outline: as §1

IC50 [2] [nM] | IC50 (P388) [nM] | GI50 (HT-29) [nM] | GI50 (HCT-116) [nM] | GI50 (MCF7) [nM] | IC50 (Jurkat) [nM] | GI50 (SK-OV-3) [nM] | SMILES | GI50 [1] [nM] | GI50 (NCI/ADR-RES) [nM] | GI50 (CAKI-1) [nM]
160 | 815 | 35 | < 10 | 47 | 124 | 1560 | COc1cccc2nc3cccc(C(=O)NCCCN(C)CCCNC(=O)c4cccc5nc6cccc(OC)c6nc45)c3nc12 | 575 | 21000 | 1420
3.2 | 24 | – | – | – | 9 | – | CN(CCCNC(=O)c1cccc2nc3ccc4ccccc4c3nc12)CCCNC(=O)c1cccc2nc3ccc4ccccc4c3nc12 | – | – | –
44 | 97 | < 10 | < 10 | < 10 | 42 | 1880 | CN(CCCNC(=O)c1cccc2nc3ccc(Cl)cc3nc12)CCCNC(=O)c1cccc2nc3ccc(Cl)cc3nc12 | 70 | 240 | 62
108 | 690 | 90 | 325 | 330 | 148 | 11000 | Cc1ccc2nc3cccc(C(=O)NCCCN(C)CCCNC(=O)c4cccc5nc6ccc(C)cc6nc45)c3nc2c1 | 290 | 1570 | 240
72 | 623 | 235 | 455 | 550 | 280 | 5840 | Cc1ccc2nc3c(C(=O)NCCCN(C)CCCNC(=O)c4cccc5nc6cc(C)ccc6nc45)cccc3nc2c1 | 600 | 2660 | 430
5.2 | 29 | 40 | < 10 | < 10 | 9.8 | 2030 | Cc1ccc(Cl)c2nc3cccc(C(=O)NCCCN(C)CCCNC(=O)c4cccc5nc6c(Cl)ccc(C)c6nc45)c3nc12 | 50 | 50 | < 10
107 | 520 | 44 | 16 | 120 | 173 | 850 | CN(CCCNC(=O)c1cccc2nc3ccccc3nc12)CCCNC(=O)c1cccc2nc3ccccc3nc12 | 210 | 1050 | 225
5.3 | 26 | < 10 | < 10 | < 10 | 21 | 74 | Cc1ccc(C)c2nc3c(C(=O)NCCCN(C)CCCNC(=O)c4cccc5nc6c(C)ccc(C)c6nc45)cccc3nc12 | 34 | 35 | < 10
46 | 584 | 270 | 63 | 480 | 172 | 12000 | Cc1cccc2nc3c(C(=O)NCCCN(C)CCCNC(=O)c4cccc5nc6c(C)cccc6nc45)cccc3nc12 | 740 | 920 | 370
26 | 375 | – | – | – | 102 | – | Cc1ccc(C(=O)NCCCN(C)CCCNC(=O)c2ccc(C)c3nc4ccccc4nc23)c2nc3ccccc3nc12 | – | – | –
8370 | 12000 | 135 | 285 | 4070 | 2370 | 88000 | CN(CCCNC(=O)c1c(Cl)ccc2nc3ccccc3nc12)CCCNC(=O)c1c(Cl)ccc2nc3ccccc3nc12 | 5750 | > 100000 | 34000
64 | 600 | 93 | 37 | 2000 | 195 | 9660 | COc1ccc2nc3c(C(=O)NCCCN(C)CCCNC(=O)c4cccc5nc6cc(OC)ccc6nc45)cccc3nc2c1 | 4170 | 20000 | 3020
48 | 472 | 130 | 470 | 310 | 208 | 12000 | Cc1cc(C(=O)NCCCN(C)CCCNC(=O)c2cc(C)cc3nc4ccccc4nc23)c2nc3ccccc3nc2c1 | 725 | 5730 | 170
310 | 2280 | 530 | 430 | 1820 | 695 | 10000 | CN(CCCNC(=O)c1cccc2nc3cccc(N(C)C)c3nc12)CCCNC(=O)c1cccc2nc3cccc(N(C)C)c3nc12 | 2510 | 11000 | 2910
83 | 2960 | 80 | 35 | 330 | 249 | 1960 | CN(CCCNC(=O)c1cccc2nc3cc(Cl)ccc3nc12)CCCNC(=O)c1cccc2nc3cc(Cl)ccc3nc12 | 560 | 1140 | 530
1310 | 3450 | 1790 | 1770 | 3480 | 1250 | 11000 | CN(CCCNC(=O)c1cccc2nc3cccc(Oc4ccccc4)c3nc12)CCCNC(=O)c1cccc2nc3cccc(Oc4ccccc4)c3nc12 | 3160 | 1630 | 5360
24 | 75 | < 10 | < 10 | < 10 | 30 | 800 | COc1ccc2nc3cccc(C(=O)NCCCN(C)CCCNC(=O)c4cccc5nc6ccc(OC)cc6nc45)c3nc2c1 | 72 | 1210 | 82
120 | 294 | 400 | 225 | 460 | 177 | 14000 | CN(CCCNC(=O)c1cccc2nc3cccc(F)c3nc12)CCCNC(=O)c1cccc2nc3cccc(F)c3nc12 | 1320 | 7450 | 1730
8.8 | 39 | 70 | < 10 | 35 | 14 | 790 | CN(CCCNC(=O)c1cccc2nc3cccc(Cl)c3nc12)CCCNC(=O)c1cccc2nc3cccc(Cl)c3nc12 | 93 | 350 | 15
12 | 204 | < 10 | 18 | 110 | 74 | 1460 | CN(CCCNC(=O)c1cc(Cl)cc2nc3ccccc3nc12)CCCNC(=O)c1cc(Cl)cc2nc3ccccc3nc12 | 180 | 125 | 1170
410 | 450 | – | – | – | 290 | – | CN(CCCNC(=O)c1cccc2nc3c(ccc4ccccc43)nc12)CCCNC(=O)c1cccc2nc3c(ccc4ccccc43)nc12 | – | – | –
151 | 7740 | – | – | – | 209 | – | CN(CCCNC(=O)c1cccc2nc3c(Cl)cccc3nc12)CCCNC(=O)c1cccc2nc3c(Cl)cccc3nc12 | – | – | –
1.6 | 15 | < 10 | < 10 | < 10 | 5.7 | 220 | Cc1cccc2nc3cccc(C(=O)NCCCN(C)CCCNC(=O)c4cccc5nc6cccc(C)c6nc45)c3nc12 | 20 | 19 | < 10
